# This excerpt belongs to a sample that is enriched for hits.
# INS promoter act: activators of insulin promoter-driven GFP, primary screen, imaging, TRM-6 cells, eGFP reporter, cell count; activation, % at 2 µM; AID 1296, 2008; plate-scaled: unstimulated 0, stimulated control 100; 130,000 compounds, 0.81% hits;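 active means activation at 2 µM above a set limit, confirmed on inspection of the cell images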;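 further: share of cells whose green reporter signal exceeds an intensity cutoff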
#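 System: human fetal islet-derived TRM-6 cells with tamoxifen-inducible insulin promoter–eGFP reporter; input: seeding density of 1,000 cells per well; buffer or medium: Low-glucose (5.5 mM) medium with tamoxifen; incubation: compound exposure 48 h, 37 °C; measured by: high-content imaging of fixed cells with Hoechst nuclear stain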
# Numbers without * were called inactive; [ ] = dose if it differs, or a comment.
SMILES,INS promoter act
CC1Cc2nc(SCC(=O)Nc3ccc(F)cc3)n(C)c(=O)c2S1 (configuration not stated),-9.1
CCN(c1ccccc1)S(=O)(=O)c1ccc(Cl)c(NC(=O)COC(=O)c2cccc(OC)c2O)c1,196.7
CCOc1ccc(NC(=O)CCNS(=O)(=O)c2ccc3c(c2)c(=O)n(C)c(=O)n3C)cc1,-9.1
O=C(CCCOc1ccc(Cl)cc1)Nc1nncs1,0.0
CC1(C)C(=O)Nc2ccccc2N1C(=O)COc1ncnc2c(Cl)cc(Cl)cc12,0.0
COc1ccc(-c2cc(C(F)F)n3ncc(C(=O)N4CCc5ccccc5C4)c3n2)cc1,392.9*
O=C(Nc1c2ccccc2nc2ccccc12)C(Cl)(Cl)Cl,-6.7
O=C1C(Cl)=C(NCC2CCCO2)C(=O)N1CCc1ccccc1 (configuration not stated),608.3*
O=C(NCCCN1CCOCC1)c1cc(-c2ccccc2)on1,31.8
Cc1cc(N2C(=O)CC(C(C)c3ccccc3)C2=O)no1 (configuration not stated),3.4
O=C1CCC([N+](=O)[O-])C(c2cccc(Cl)c2Cl)N1 (configuration not stated),0.0
COc1cc(/C=N/Nc2nc(N3CCCC3)nc(N3CCCC3)n2)ccc1O,0.0
O=C(Nc1ccc(Oc2ccc(NC(=O)C3CCCO3)cc2)cc1)C1CCCO1 (configuration not stated),7.7
Cc1cc(C(F)F)n2ncc(C(=O)N3CCCCC3)c2n1,246.7
Cc1cc(N2C(=O)CC(N3CCN(c4ccc(C(=O)c5cccs5)cc4)CC3)C2=O)no1 (configuration not stated),437.5*
c1cncc(C(c2nnnn2C2CCCC2)N2CCN(Cc3ccc4c(c3)OCO4)CC2)c1 (configuration not stated),119.4
O=C(CSc1nnnn1Cc1ccccc1)NCC(=O)c1ccccc1,5.4
COC(=O)C1CCCN1C(=O)COc1ccc(Br)cc1Cl (configuration not stated),438.5*
COc1ccc(Cn2nnnc2CN2CCC(O)(c3ccc(F)cc3)CC2)cc1,7.1
N#Cc1c(Sc2ncc(C(F)(F)F)cc2Cl)nsc1C/C=N\OCc1c(F)cccc1Cl,542.9*
Cc1occc1-c1nnc(SCC(=O)N2CCOCC2)n1CC(C)C,6.7
Cc1ccnc(NC(=O)CS(=O)(=O)Cc2ccccc2)c1,550.0*
COc1cc2c(cc1OC)C(CC#N)=NC(C)(C)C2,6.5
CCCOC(=O)C1C2C=CC(C3CC23)C1C(=O)OCC(=O)c1ccccc1 (configuration not stated),0.0
O=C(Nc1ccncc1)C1(c2ccccc2)CCCC1,0.0
SMILES,INS promoter act
CCOC(=O)CC1(c2ccccc2)CCOC(C)(C)C1 (configuration not stated),2.7
COC(=O)c1cccnc1N1CCN(c2ccccc2F)CC1,103.1
COC(=O)CCC(=O)Nc1cccc(Cl)c1,0.0
Cc1ccc(-c2nnc(Sc3nc4ccccc4o3)c3ccccc23)cc1,590.0*
NC(=O)c1noc(C(=O)N(CC(=O)NC2CCCC2)Cc2ccc3c(c2)OCO3)c1N,456.3*
Cc1ccc(NC(=O)CCSCCC(=O)Nc2ccc(C)c(C)c2)cc1C,2.6
c1ccc(-c2nn3nnnc3c3ccccc23)cc1,174.1
COc1ccc(NC(=O)Cc2ccc(Cl)cc2)cc1NC(=O)c1ccco1,-3.4
O=S(=O)(NC1CCCCC1Nc1ccccc1)c1ccccc1 (configuration not stated),-3.3
Clc1ccc(-c2nc(N3CCCCC3)nc3ccccc23)cc1,4.8
CCN(CC)CCCNC1CCS(=O)(=O)C1 (configuration not stated),-90.0
CN(C)C(=O)N1CCCC(C(=O)NCc2ccccc2Cl)C1 (configuration not stated),-7.7
CCCC(=O)Nc1ccc(Cl)c(NC(=O)C(C)(C)C)c1,790.0*
CCc1c(C)nc2[nH]nc(NC(=O)C(F)(F)F)n2c1=O,-5.9
Cc1cccc(C)c1N(CC(=O)N1CCN(c2ccccc2F)CC1)S(C)(=O)=O,6.7
Fc1ccc(C2c3[nH]c4ccccc4c3CCN2Cc2cccn2-c2ncccn2)cc1 (configuration not stated),-7.1
CCOC(=O)c1cnc2c(C#N)cnn2c1N,0.0
CC(C)(C)n1nnnc1CN1CCN(C2CCCC2)CC1,2.7
Cc1cc(C(=O)COC(=O)CCc2nc3ccccc3s2)c(C)n1C,77.8*
Cc1nn(Cc2c(F)c(F)c(F)c(F)c2F)c(C)c1NC(=O)c1c([N+](=O)[O-])cnn1C,3.6
c1cc(CNc2ccc3c(c2)OCCO3)ccn1,-9.1
O=C(CN1CCOCC1)N1CCN(S(=O)(=O)c2ccccc2)C1c1ccccc1 (configuration not stated),-3.1
Cc1nn(-c2ccccc2)c(C)c1NC(=O)COc1ccc(F)cc1Cl,8.1
N#Cc1c(N)nc2c(c1-c1ccncc1)CCCC2,0.0
Cc1cccc(NC(=O)NCCc2c[nH]c3ccccc23)c1,2.6
SMILES,INS promoter act
O=C1OCCC1Sc1ncnc2sc3c(c12)CCC3 (configuration not stated),7.9
COc1ccc(CN2C(=O)c3ccccc3C(/C=N\OCc3ccc(C)cc3)C2=O)cc1 (configuration not stated),3.6
CC(OC(=O)CCCOc1ccccc1)C(=O)NC(N)=O (configuration not stated),5.4
CCn1c(=O)n(CC)c2cc(S(N)(=O)=O)c(C)cc21,525.0*
COc1ccc(-c2nnc(SCC(=O)Nc3ccccc3OC)o2)cc1,5.4
O=C(CSc1nc(N2CCCCC2)nc(N2CCCCC2)n1)N1CCc2ccccc21,341.9
Cc1cc(NC(=O)c2cnn3c(C(F)F)cc(C4CC4)nc23)no1,106.7
COc1ccc(C(=O)Nc2cc3c(cc2OC)CCCC3)cc1Br,3.3
COC(=O)c1cc(C(=O)c2ccc(C(C)(C)C)cc2)c[nH]1,0.0
COCCNC(=S)N/N=C(\C)c1ccc(C)c([N+](=O)[O-])c1,-9.1
CCN1/C(=C/c2ccc3cc(C)ccc3[n+]2CC)Sc2ccccc21,170.3
Cc1cc(NC(=O)CN2CCC(C)CC2)no1,0.0
COc1ccccc1/C=N/NC(=O)c1ccc(NC(=O)c2ccccc2Br)cc1,-64.3
COc1cccc(NC(=S)NCc2cccnc2)c1,-2.9
N/C(=N\OC(=O)Oc1ccccc1)c1ccc(Br)cc1,492.9*
COc1cccc(N2CCN(C3CC(=O)N(c4cccc(Cl)c4)C3=O)CC2)c1 (configuration not stated),-3.7
COc1ccc(C/C(N)=N/OC(C)=O)cc1OC,7.9
CC(C)(C)c1ccc(C(=O)Nc2ccc(C=C(C#N)C#N)cc2)cc1,-9.1
Cc1ccc(C2C3=C(CCCC3=O)N=C3c4ccccc4C(=O)C32)cc1 (configuration not stated),0.0
COc1cccc(/C=C/C(=O)OCC(=O)Nc2ccc(N3CCOCC3)cc2)c1OC,0.0
O=C(NCc1cccnc1)c1cccn1-c1ncc(C(F)(F)F)cc1Cl,-7.1
Cc1ccc(S(=O)(=O)N(CC(=O)N2CCOCC2)C2CCCCC2)cc1,0.0
CCN1CCCc2cc(CN(CCN3CCOCC3)C(=S)Nc3ccccc3C)ccc21,-8.3
CCOC(=O)C1C2C=CC3(CN(CCc4ccccc4)C(=O)C13)O2 (configuration not stated),316.7
N#C/C(=C\C1=C(N2CCOCC2)C(=C\c2ccc(Cl)cc2)/CC1)C(=O)Nc1ccccc1F,614.3*[fluoresces]
C=CCSc1nc2ccccc2c2nc(-c3ccccc3)nn12,5.1
